Laboratory results reported in ChEMBL document CHEMBL4706745, “Balanced Intersystem Crossing in Iodinated Silicon-Fluoresceins Allows New Class of Red Shifted Theranostic Agents” (ACS Med Chem Lett, 2021).
Activity calls are given as the source filed them. No cut-off for these calls is given here.

Legend:
HCT-116 [1] = assay: Induction of apoptosis in human HCT-116 cells at 5 uM irradiated with 595 +/- 5 nanometer LED light for 2 hrs in presence of NaN3 by annexin V-FITC and PI staining based confocal microscopic analysis; format: functional, cell-based
Outline: (§1)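 Cells treated with 5 μM and either kept dark or irradiated 2 h with a 595 nm LED, with or without NaN3. Annexin V-FITC (early apoptosis) and PI (late apoptosis/necrosis) staining 30 min after PDT, then confocal imaging. DMSO 0.5% vehicle control.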

MDA-MB-231 [2] = assay: Phototoxicity against human MDA-MB-231 cells assessed as reduction in cell viability irradiated with 595 and 630 nanometer LED light and further incubated for 24 hrs by MTT assay; format: functional, cell-based; conditions: dose 0.5-20 µM
Outline: (§2)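 MTT viability assay. Cells incubated with 0.5–20 μM, then irradiated with a 595 nm (9.83 mW/cm2) or 630 nm (24.3 mW/cm2) LED for 1 or 2 h, followed by 23 or 22 h dark respectively. Light alone and vehicle controls included. Mean ± SD, n = 4.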

[3] = Induction of singlet oxygen generation in DMSO/ADMDA solution assessed as decrease in ADMDA absorption irradiated with 630 nanometer LED light at 5 uM; format: functional
[4] = Induction of singlet oxygen generation in pH 7.4 DMSO solution at 614 nanometer assessed as singlet oxygen quantum yield irradiated with 630 nanometer LED light; format: functional
[5] = Photostability in pH 7.4 PBS buffer at 614/630 nanometer irradiated with 595 nanometer LED light for 2 hrs by measuring fluorescence peak; format: physicochemical; conditions: pH 7.4, 2 h
Outline: (§3)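 Absorption at 614 nm and emission at 630 nm tracked under continuous 595 or 630 nm LED irradiation for 2 h in PBS (pH 7.4, 0.5% DMSO).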

MDA-MB-231 [6] = assay: Cytotoxicity against human MDA-MB-231 cells assessed as reduction in cell viability at 0.5 to 20 uM incubated for 24 hrs by MTT assay; format: cell-based; conditions: mda-mb-231, 24 h, dose 0.5-20 µM
Outline: (§4)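 Cells exposed to 0.5–20 μM for 24 h in the dark, then assessed by MTT for viability. Vehicle control included. Mean ± SD, n = 4.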

HCT-116 [7] = assay: Induction of apoptosis in human HCT-116 cells assessed as increase in necrotic cells at 5 uM irradiated with 595 +/- 5 nanometer LED light for 2 hrs by annexin V-FITC and PI staining based confocal microscopic analysis; format: functional, cell-based; outline: as §1
MDA-MB-231 [8] = assay: Induction of apoptosis in human MDA-MB-231 cells assessed as increase in necrotic cells at 5 uM irradiated with 595 +/- 5 nanometer LED light for 2 hrs by annexin V-FITC and PI staining based confocal microscopic analysis; format: functional, cell-based; outline: as §1
[9] = Induction of singlet oxygen generation in DMSO solution using singlet oxygen sensor green assessed as increase in SOSG intensity irradiated with 595 nanometer LED light at 5 uM; format: functional
Outline: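 5 μM compound with singlet oxygen sensor green (SOSG); increase in SOSG emission monitored during 595 nm LED irradiation (9.83 mW/cm2).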

HCT-116 [10] = assay: Induction of ROS generation in human HCT-116 cells at 5 uM irradiated with 595 +/- 5 nanometer LED light for 2 hr by DCFH2-DA staining based confocal microscopic analysis; format: functional, cell-based
Outline: (§5)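 Cells loaded with 5 μM compound and the ROS sensor DCFH2-DA; kept dark or irradiated with a 595 nm LED for 2 h, with or without NaN3 as singlet oxygen quencher. Green emission imaged by confocal microscopy. Controls: DMSO 0.5% vehicle and H2O2 (500 μM, 2 h) as positive control.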

[11] = Photostability in pH 7.4 PBS buffer at 614/630 nanometer irradiated with 630 nanometer LED light for 2 hrs by measuring fluorescence peak; format: physicochemical; conditions: pH 7.4, 2 h; outline: as §3
[12] = Drug uptake in human HCT-116 cells assessed as cytosolic red emission at 5 uM incubated for 2 hrs by Hoechst-33342 staining based confocal microscopic analysis; format: ADME, cell-based; conditions: hct-116, 2 h
Outline: (§6)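 Cells incubated with 5 μM for 2 h and washed before confocal imaging of intracellular red emission.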

[13] = Induction of singlet oxygen generation in pH 7.4 DMSO solution at 614 nanometer assessed as singlet oxygen quantum yield irradiated with 595 nanometer LED light; format: functional
[14] = Induction of singlet oxygen generation in DMSO solution using singlet oxygen sensor green assessed as increase in SOSG intensity irradiated with 630 nanometer LED light at 5 uM; format: functional
[15] = Drug uptake in human MDA-MB-231 cells assessed as cytosolic red emission at 5 uM incubated for 2 hrs by Hoechst-33342 staining based confocal microscopic analysis; format: ADME, cell-based; conditions: mda-mb-231, 2 h; outline: as §6
MDA-MB-231 [16] = assay: Induction of ROS generation in human MDA-MB-231 cells at 5 uM irradiated with 595 +/- 5 nanometer LED light for 2 hr by DCFH2-DA staining based confocal microscopic analysis; format: functional, cell-based; outline: as §5
MDA-MB-231 [17] = assay: Induction of ROS generation in human MDA-MB-231 cells at 5 uM incubated for 2 hr by DCFH2-DA staining based confocal microscopic analysis; format: cell-based; conditions: mda-mb-231, 2 h; outline: as §5
HCT-116 [18] = assay: Cytotoxicity against human HCT-116 cells assessed as reduction in cell viability at 0.5 to 20 uM incubated for 24 hrs by MTT assay; format: cell-based; conditions: hct-116, 24 h, dose 0.5-20 µM; outline: as §4
MDA-MB-231 [19] = assay: Induction of apoptosis in human MDA-MB-231 cells at 5 uM irradiated with 595 +/- 5 nanometer LED light for 2 hrs in presence of NaN3 by annexin V-FITC and PI staining based confocal microscopic analysis; format: functional, cell-based; outline: as §1
HCT-116 [20] = assay: Induction of ROS generation in human HCT-116 cells at 5 uM incubated for 2 hr by DCFH2-DA staining based confocal microscopic analysis; format: cell-based; conditions: hct-116, 2 h; outline: as §5
HCT-116 [21] = assay: Phototoxicity against human HCT-116 cells assessed as reduction in cell viability irradiated with 595 and 630 nanometer LED light and further incubated for 24 hrs by MTT assay; format: functional, cell-based; conditions: dose 0.5-20 µM; outline: as §2
[22] = Induction of singlet oxygen generation in DMSO/ADMDA solution assessed as decrease in ADMDA absorption irradiated with 595 nanometer LED light at 5 uM; format: functional
Outline: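 5 μM compound mixed with the water-soluble trap ADMDA in oxygen-saturated PBS (pH 7.4, 0.5% DMSO), then LED irradiated (595 nm at 9.83 mW/cm2). Decrease in ADMDA absorption monitored, with the first 40 s kept in the dark.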

[23] = Fluorescence property of the compound in pH 7.4 PBS buffer assessed as fluorescence quantum yield by fluorescence spectrophotometric method; format: physicochemical

For `C[Si]1(C)C2=C(I)C(=O)C(I)=CC2=C(c2ccccc2C(=O)O)c2cc(I)c(O)c(I)c21`, the Activity (HCT-116 [1]) was “inactive”, the inhibition (MDA-MB-231 [2]) was “Dose-dependent effect” and the Activity [3] was “Active”. For the same compound, the Activity [4] was 30%, the Stabilty [5] was “Stable” and the Activity (MDA-MB-231 [6]) was “Non-Toxic”. The Activity (HCT-116 [7]) was “inactive”, the Activity (MDA-MB-231 [8]) was “inactive” and the Activity [9] was “Active”. For the same compound, the Activity (HCT-116 [10]) was “Active”, the Stabilty [11] was “Stable” and the Drug uptake [12] was “Active”. The Activity [13] was 45%, the Activity [14] was “Active” and the Drug uptake [15] was “Active”. The Activity (MDA-MB-231 [16]) was “Active”, the Activity (MDA-MB-231 [17]) was “Non-Toxic” and the Activity (HCT-116 [18]) was “Non-Toxic”. The Activity (MDA-MB-231 [19]) was “inactive”, the Activity (HCT-116 [20]) was “Non-Toxic” and the inhibition (HCT-116 [21]) was “Dose-dependent effect”. For the same compound, the Activity [22] was “Active” and the Activity [23] was 11%.
